# TDP2 absorb: TDP2 (human) inhibition, absorbance primary screen. recombinant TDP2, T5PNP hydrolysis, p-nitrophenol absorbance 415 nm. inhibition, % at 12.8 µM. O95551. AID 720702. 370,000 tested, 0.34% active;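 active means inhibition above the mean of all tested compounds plus 3 SD, set per campaign, cut at about 25% in these data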;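 further: 0% = DMSO with enzyme and 100% = buffer with substrate but no TDP2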
#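 Material: recombinant human TDP2; quantity: TDP2 enzyme at 120 nM final; medium: Tris-HCl pH 7.5 with MgCl2; compound: single concentration, 12.8 µM nominal, with 1% DMSO; incubation: 2 h enzyme incubation at 37 °C; signal: epi absorbance; measure: percent inhibition; benchmarks: high control without enzyme, low control DMSO plus TDP2; repeats: singlicate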
# UCH37 DUB inh: human UCH37 deubiquitinating enzyme inhibition | Q9Y5K5 | purified proteasome/UCH37, Ub-AMC cleavage fluorescence | inhibition, % (test concentration not listed) | 330,000 tested, 0.33% active | AID 588478;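 active means mean inhibition over replicate wells above about 20%, limit read from the data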;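 further: 0% = compound-free wells with enzyme and 100% = wells lacking proteasome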
# Target sequence (Q9Y5K5 whole entry, looked up): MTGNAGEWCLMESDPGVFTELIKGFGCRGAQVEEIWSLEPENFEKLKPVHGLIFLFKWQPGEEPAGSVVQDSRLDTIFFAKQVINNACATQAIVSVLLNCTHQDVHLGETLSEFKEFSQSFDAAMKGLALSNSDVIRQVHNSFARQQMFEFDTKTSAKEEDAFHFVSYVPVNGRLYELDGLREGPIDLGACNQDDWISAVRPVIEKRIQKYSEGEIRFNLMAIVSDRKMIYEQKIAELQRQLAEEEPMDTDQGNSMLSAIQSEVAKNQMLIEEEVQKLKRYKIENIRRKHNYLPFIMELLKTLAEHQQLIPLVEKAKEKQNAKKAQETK
#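 Assay system: Proteasome-bound UCH37. Buffer or medium: pH 7.4 Tris-HCl (50 mM) with ovalbumin, ATP-MgCl2, DTT. Incubation: 30 min preincubation with enzyme, 25 min cleavage at room temperature. Measured by: fluorescence, ex 355 nm, em 460 nm. Read-out basis: percent inhibition. Control set: wells without proteasome as full block, compound-free enzyme plus substrate as uninhibited.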
# LEDGF integ inh: blocks HIV-1 LEDGF/p75-dependent DNA integration. TR-FRET IN-LEDGF/p75 DNA integration, Eu/Cy5. inhibition, % at 3.7 µM. 370,000 tested, 0.64% active;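 active means inhibition above the screen-wide mean plus 3 SD, cut at about 13% in these data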;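 further: signal is the Cy5 over europium emission ratio at 671 and 618 nm; 0% = plate median of compound wells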
# NSD2 inh: inhibitors of human histone methyltransferase NSD2; O96028; NSD2 peptide methylation, AlphaScreen, 120 min; inhibition, % at 12.5 µM; 310,000 tested, 0.54% active; AID 743445; in the data active means inhibition above about 50%
# Casp6 inh: inhibitors of human caspase-6; purified caspase-6, Z-VEID-R110 cleavage fluorescence; inhibition, % at 12.5 µM; 350,000 tested, 0.53% active; AID 686996;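 active means mean inhibition across replicates at least about 35%, with every replicate also reaching that limit, limit read from the data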;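 further: 0% = median of neutral control wells and 100% = no fluorescence left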
# Alpha artifact: interferes with AlphaScreen signal, flagging NSD2 false positives | AC35, µM (series often up to 10 µM), for inactives: top-dose activity change, negative = signal loss | 1,500 tested, 9.4% active | AlphaScreen artifact counterscreen, preloaded methylated H4 peptide | shares compounds with NSD2 inh; call rule not given here
# * marks the source's active call; other numbers are inactive results; . = no result given. Hits are enriched below; roughly 1.3% of the tested compounds scored in any of these assays.
SMILES,TDP2 absorb,UCH37 DUB inh,LEDGF integ inh,NSD2 inh,Casp6 inh,Alpha artifact
Cc1ccc(N2C(=O)NC(=O)/C(=C\c3cccn3C(C)(C)C)C2=O)cc1,-1,3,3,6,2,.
CCNC(=S)NCCC1=c2ccccc2=N/C1=C\c1c(O)n(C)c(=O)n(C)c1=O,-10,2,-2,55*,7,1%
O=C(Cc1ccccc1)N1CCCCN2[C@@H](CO)[C@@H](c3ccc(C#Cc4ccccc4)cc3)[C@@H]2C1,.,.,.,.,0,.
N#Cc1cccc(-c2ccc([C@H]3[C@H](CO)N4CCCCN(C(=O)Cc5ccncc5)C[C@@H]34)cc2)c1,.,.,.,.,1,.
BrCCc1ccccc1,0,-1,-5,.,1,.
CCN1CCN(c2ccc(N)cc2C)CC1,-12,4,-4,60*,-69,-5%
COCCNC(=O)c1c(NC(=O)c2ccco2)n(Cc2ccccc2)c2nc3ccccc3nc12,11,-114,-2,113*,.,8%
CNCCCc1ccccc1,8,0,1,103*,.,2%
CN1CCN(c2ncnc3c2cnn3C)CC1,-16,2,1,76*,0,-4%
O=C(Cc1cccnc1)N1CCCCN2[C@H](C1)[C@H](c1ccc(/C=C/c3ccccc3)cc1)[C@@H]2CO,.,.,.,.,-3,.
COC(=O)[C@H]1[C@H](CO)[C@H]2Cn3c(ccc(C4=CCCCC4)c3=O)[C@@H]1N2Cc1ccccn1,.,.,.,.,0,.
CC1CCCN(C(=O)CN2C3CCC2CC(O)(c2ccc(F)cc2)C3)C1 (stereo unspecified),12,0,4,-2,1,.
Cn1c(O)c(/C=C/C=Nc2ccccc2)c(=O)n(C)c1=S,11,9,1,55*,.,-5%
CN1C(=O)/C(=C\c2ccc(Br)s2)C(=O)NC1=S,0,.,-1,3,11,.
CC=Cc1ccc2n(c1=O)C[C@@H]1[C@@H](CO)[C@H](C(=O)OC)[C@H]2N1CC1CC1 (mixture of isomers),.,.,.,.,1,.
O=[N+]([O-])c1ccc(N2CCOCC2)c2cccnc12,-2,9,0,-2,-4,.
CN1C(=O)NC(=O)/C(=C/c2ccc([N+](=O)[O-])o2)C1=O,9,22*,37*,59*,56*,-3%
O=C(Cc1ccccc1)N1CCCCN2[C@H](CO)[C@H](c3ccc(C#CC4(O)CCCC4)cc3)[C@H]2C1,.,.,.,.,0,.
Cc1ccc(N2C(=O)NC(=O)/C(=C/c3cnn(-c4ccc(C)cc4)c3)C2=O)cc1,5,.,1,51*,.,-5%
O=C1NC(=S)NC(=O)C1=Cc1ccc(Br)s1,-9,4,-3,52*,25,-5%
